Assay results from PubChem BioAssay AID588817 (The Scripps Research Institute Molecular Screening Center, 2011).
Active and inactive are the calls of the source.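 How the source made its calls: active means compounds cutting probe labeling of the enzyme in cells by at least 50% at 0.1 µM; inactive means under 50% inhibition at that dose.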

Biological target: Platelet-activating factor acetylhydrolase (Mus musculus) (UniProt Q60963)
Test: pPAFAH inhibition in transfected cells, late-stage follow-up, cell-based, gel-based competitive ABPP, fluorescence (AID 588817)
Conditions: HEK293T overexpressing mouse pPAFAH, 4 h; at 10 µM (top of the series)
Method in brief: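 Test system: mouse pPAFAH-transfected 293T cells / Buffer or medium: serum-free medium during compound treatment / Doses: four-point series of 10, 1, 0.1, 0.01 µM final / Times: 4 h compound treatment, 30 min probe labelling, 37 °C / Measured by: gel fluorescence band intensity after SDS-PAGE / Controls: DMSO high control, blank-gel background low control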

Platelet-activating factor acetylhydrolase (Mus musculus), sequence (Q60963 whole entry, looked up): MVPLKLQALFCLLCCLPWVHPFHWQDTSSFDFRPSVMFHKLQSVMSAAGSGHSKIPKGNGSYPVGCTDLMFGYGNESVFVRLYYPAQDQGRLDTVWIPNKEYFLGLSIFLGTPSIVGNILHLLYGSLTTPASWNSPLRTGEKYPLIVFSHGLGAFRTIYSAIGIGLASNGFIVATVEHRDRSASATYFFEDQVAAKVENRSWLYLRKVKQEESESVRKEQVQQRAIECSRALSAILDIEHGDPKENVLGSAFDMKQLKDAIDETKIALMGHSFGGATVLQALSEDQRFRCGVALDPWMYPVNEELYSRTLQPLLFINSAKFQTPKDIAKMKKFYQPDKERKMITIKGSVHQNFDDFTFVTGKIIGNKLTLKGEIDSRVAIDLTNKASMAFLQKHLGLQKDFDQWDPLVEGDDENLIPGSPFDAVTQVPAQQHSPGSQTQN

Cc1cc(N2CCN(C(=O)Oc3ccc(-c4ccccc4)cn3)CC2)c2ccccc2n1
inhibition: 100% (active)
